In ChEMBL document CHEMBL4321838, “Drug Design Targeting T-Cell Factor-Driven Epithelial-Mesenchymal Transition as a Therapeutic Strategy for Colorectal Cancer” (J Med Chem, 2019):
The source made the active and inactive calls.

Key:
[1] = target: T1, DNA topoisomerase 2-alpha (Homo sapiens, UniProt P11388); assay: Inhibition of human topoisomerase 2alpha mediated decatenation at 30 uM using kDNA as susbtrate preincubated for 20 mins followed by substrate and ATP addition and measured after 1 hr by ethidium bromide staining based gel electrophoresis method relative to control
T1 sequence (P11388 whole entry): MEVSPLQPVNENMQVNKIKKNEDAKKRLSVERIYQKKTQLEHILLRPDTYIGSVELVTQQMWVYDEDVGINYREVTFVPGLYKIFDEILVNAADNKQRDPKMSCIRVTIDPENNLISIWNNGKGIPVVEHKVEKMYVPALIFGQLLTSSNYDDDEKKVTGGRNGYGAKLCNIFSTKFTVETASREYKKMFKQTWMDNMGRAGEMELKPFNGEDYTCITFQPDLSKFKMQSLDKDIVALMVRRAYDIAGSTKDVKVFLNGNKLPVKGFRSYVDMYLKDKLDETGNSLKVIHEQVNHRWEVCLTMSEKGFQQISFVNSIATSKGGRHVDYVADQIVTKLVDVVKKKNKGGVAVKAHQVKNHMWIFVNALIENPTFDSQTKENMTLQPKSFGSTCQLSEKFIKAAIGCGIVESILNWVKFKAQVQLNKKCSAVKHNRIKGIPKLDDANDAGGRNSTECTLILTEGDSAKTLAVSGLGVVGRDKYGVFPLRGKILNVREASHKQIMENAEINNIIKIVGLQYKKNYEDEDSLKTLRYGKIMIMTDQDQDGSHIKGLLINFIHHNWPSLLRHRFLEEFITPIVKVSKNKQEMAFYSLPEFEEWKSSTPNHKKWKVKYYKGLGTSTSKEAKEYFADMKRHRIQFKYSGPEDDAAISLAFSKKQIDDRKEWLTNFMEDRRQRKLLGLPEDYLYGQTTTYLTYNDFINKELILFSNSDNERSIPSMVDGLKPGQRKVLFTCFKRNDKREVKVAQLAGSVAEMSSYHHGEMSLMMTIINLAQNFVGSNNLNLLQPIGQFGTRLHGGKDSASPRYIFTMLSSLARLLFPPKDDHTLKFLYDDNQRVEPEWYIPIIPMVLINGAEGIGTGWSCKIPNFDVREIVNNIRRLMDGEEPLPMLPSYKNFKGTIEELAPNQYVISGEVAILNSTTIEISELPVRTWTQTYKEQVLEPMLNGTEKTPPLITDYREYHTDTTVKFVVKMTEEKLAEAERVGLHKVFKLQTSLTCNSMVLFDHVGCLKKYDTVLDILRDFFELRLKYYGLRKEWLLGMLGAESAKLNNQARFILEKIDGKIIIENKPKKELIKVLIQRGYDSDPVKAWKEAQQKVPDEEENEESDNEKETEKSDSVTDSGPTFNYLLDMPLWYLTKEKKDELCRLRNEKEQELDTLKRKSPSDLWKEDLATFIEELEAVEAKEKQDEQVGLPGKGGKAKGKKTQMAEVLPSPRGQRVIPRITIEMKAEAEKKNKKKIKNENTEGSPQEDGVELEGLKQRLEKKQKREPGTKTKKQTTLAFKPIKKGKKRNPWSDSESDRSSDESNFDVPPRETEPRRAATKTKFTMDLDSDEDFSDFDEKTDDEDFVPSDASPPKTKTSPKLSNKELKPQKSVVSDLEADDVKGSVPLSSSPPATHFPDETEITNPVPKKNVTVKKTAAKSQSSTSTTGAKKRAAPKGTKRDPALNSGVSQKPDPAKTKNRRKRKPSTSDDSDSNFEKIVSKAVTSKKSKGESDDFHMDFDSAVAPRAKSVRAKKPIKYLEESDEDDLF
Outline: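 Human TOP2A (3 U) preincubated 20 min at 37 °C with compound at 30 μM in 1.2% DMSO. Reaction started with 2 mM ATP and 35 ng kDNA and run 1 h at 37 °C. Products resolved on 0.8% agarose in TBE with 0.2 μg/mL ethidium bromide; decatenated bands compared with vehicle.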

SW-620 [2] = assay: Cytotoxicity against human SW620 organoids assessed as cell death with loss of membrane integrity after 72 hrs by CellTox Green assay; format: functional, cell-based; conditions: SW-620, 72 h
Outline: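 SW620 tumor organoids exposed 72 h to inhibitor over 0–40 μM together with CellTox Green Express (0.5X). Whole-well mean fluorescence imaged (ex 488, em 500–550 nm). Normalised to lysis buffer as 0% viability and 0.4% DMSO as 100% viability.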

[3] = Metabolic stability in CD-1 mouse inactive microsomes incubated for 1 hr by LC-MS/MS analysis; format: ADME, Microsome
[4] = Drug metabolism in CD-1 mouse active microsomes assessed as CYP450-mediated oxidative phase 1 metabolite formation measured within 30 mins by LC-MS/MS analysis; format: ADME; conditions: 0.5 h
[5] = target: T1, DNA topoisomerase 2-alpha; assay: Inhibition of human topoisomerase 2alpha mediated decatenation using kDNA as susbtrate preincubated for 20 mins followed by substrate and ATP addition and measured after 1 hr by ethidium bromide staining based gel electrophoresis method
Outline: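 IC50 from decatenation gels: TOP2A at 4 U per reaction, compound as 2-fold serial dilutions from 58.6 nM to 30 μM, 20 min preincubation. Then 2 mM ATP plus 35 ng kDNA for 1 h at 37 °C. Gels were 0.8% agarose with ethidium bromide, with decatenated and catenated DNA marker lanes.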

[6] = target: T1, DNA topoisomerase 2-alpha; assay: Inhibition of topoisomerase 2alpha dependent TCF transcription in human SW620 organoids transduced with TOPflash luminescent reporter at 10 uM after 72 hrs by luciferase based TOPFlash reporter gene assay
[7] = target: T1, DNA topoisomerase 2-alpha; assay: Inhibition of topoisomerase 2alpha in human SW620 organoids transfected with EcadPro-RFP reporter assessed as reversion of epithelial-mesenchymal transition by measuring increase in E-cadherin expression at 10 uM after 72 hrs by Hoechst 33342 staining based mCherryRFP reporter gene assay
Outline: (§1)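 SW620 cells stably carrying VimPro-GFP or EcadPro-mCherry (puromycin selected) grown as organoids and dosed 72 h. Stained with 16 μM Hoechst 33342 for 1 h and imaged as 15 z-layers, 26.5 μm apart. Nuclei segmented and GFP- or mCherry-positive cells counted above background thresholds. Percent positive cells normalised to DMSO.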

SW-620 [8] = assay: Anticlonogenic activity against human SW620 cells assessed as loss of cancer stem cell stemness by measuring inhibition of colony formation at 10 uM incubated for 24 hrs followed by replating and measured after 7 days by clonogenic assay; format: functional, cell-based
SW-620 [9] = assay: Antiinvasive activity in human SW620 organoids transduced with NucLight-Red virus assessed as inhibition of cell invasion at 10 uM incubated for 72 hrs and measured after 72 hrs by matrigel based fluorescence analysis; format: functional
Outline: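 NucLight-Red-labelled SW620 organoids treated 72 h at 10 μM in 0.1% DMSO, then dissociated. 5,000 live cells per well seeded in 50% Matrigel in the upper chamber of a migration plate, 0.5% FBS above and 20% FBS below. Invading cells tracked by bottom-side fluorescence over days, six replicates per condition.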

[10] = target: T1, DNA topoisomerase 2-alpha; assay: Inhibition of topoisomerase 2alpha in human SW620 organoids transfected with VimPro-GFP reporter assessed as reversion of epithelial-mesenchymal transition by measuring reduction in vimentin expression at 10 uM after 72 hrs by Hoechst 33342 staining based GFP reporter gene assay; outline: as §1
[11] = target: T1, DNA topoisomerase 2-alpha; assay: Inhibition of topoisomerase 2alpha dependent TCF transcription in human SW620 organoids transduced with TOPflash luminescent reporter after 72 hrs by luciferase based TOPFlash reporter gene assay
Outline: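 SW620 cells stably carrying pCDH-TOPflash-luc grown as organoids: 5,000 cells per U-bottom well in phenol red-free RPMI with 5% FBS and 2% Matrigel, 72 h. Inhibitor then applied 72 h. One-Glo luciferase and CellTiter-Glo 3D added 1:1. Luciferase signal normalised to viability, then to DMSO controls.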

[12] = Drug metabolism in CD-1 mouse active microsomes assessed as CYP450-mediated oxidative phase 1 metabolite formation by LC-MS/MS analysis
[13] = target: T1, DNA topoisomerase 2-alpha; assay: Poison activity at topoisomerase 2alpha in human SW620 cells assessed as induction of DNA double stranded break by measuring gamma H2AX phosphorylation up to 40 uM after 6 hrs by Hoechst-33342 staining based immunofluorescence assay; format: cell-based
Outline: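 SW620 monolayers, 20,000 cells per well, treated with compound for 6 or 24 h. Fixed in 4% paraformaldehyde, then permeabilised and blocked. Stained with γ-H2AX antibody overnight at 4 °C, FITC secondary antibody, and Hoechst 33342, then imaged at 20x.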

Compound `CC(=O)Nc1ccc2c(-c3cc(C(F)(F)F)ccc3O)ccnc2c1O` has an inhibition [1] of 100%.
Work on `CC(=O)Nc1ccc2c(-c3cccc(F)c3)ccnc2c1O` yielded an inhibition [1] of 100%.
For `COc1cc(NC(C)=O)c(O)c2nccc(-c3ccccc3NC(=O)c3ccccc3)c12`, the inhibition [1] was 100%, the EC50 (SW-620 [2]) was greater than 30 µM and the Stability [3] was “Stable”. For the same compound, the Drug metabolism [4] was “Metabolite_Detected”, the IC50 [5] was 1200 nM and the inhibition [6] was “Active”. For the same compound, the inhibition [7] was “Active”, the inhibition (SW-620 [8]) was “Active” and the inhibition (SW-620 [9]) was “Active”. For the same compound, the inhibition [10] was “Active”, the IC50 [11] was 2400 nM and the Drug metabolism [12] was “Metabolite_Notdetected”.
`CC(=O)Nc1ccccc1-c1ccnc2c(O)c(NC(=O)CCN3CCOCC3)ccc12` showed an inhibition [1] of 1%.
With `Cn1ccc2c(c1=O)C(=O)c1nccc3c1c-2nc1ccccc13` [NEOAMPHIMIDINE] the Activity [13] was “Not Active”.
For `CC(=O)Nc1ccc2c(-c3ccc(C(F)(F)F)cc3)ccnc2c1O`, the inhibition [1] was 97%.
With `CC(=O)Nc1ccc2c(-c3cncnc3)ccnc2c1O` the inhibition [1] was 0%.
`CC(=O)Nc1ccc2c(-c3ccc(F)cc3)ccnc2c1O` gave an inhibition [1] of 1%.
Work on `O=C(CN1CCOCC1)Nc1ccc2c(-c3cc(F)ccc3O)ccnc2c1O` yielded an inhibition [1] of 4%.
In the case of `CC(=O)Nc1ccc2c(-c3ccoc3)ccnc2c1O`, the inhibition [1] is reported as 86%, the EC50 (SW-620 [2]) is reported as greater than 30 µM and the inhibition (SW-620 [8]) is reported as “Active”. For the same compound, the inhibition (SW-620 [9]) was “Active” and the IC50 [11] was 1700 nM.
With `CC(=O)Nc1ccccc1-c1ccnc2c(O)c(NC(C)=O)ccc12` the inhibition [1] was 1%.
`CC(C)(C)C(=O)Nc1ccc2c(-c3ccccc3)ccnc2c1O` showed an inhibition [1] of 97%, an EC50 (SW-620 [2]) greater than 30 µM and an IC50 [5] of 1300 nM. The inhibition (SW-620 [8]) was “Active”, the inhibition (SW-620 [9]) was “Active” and the IC50 [11] was 4700 nM.
With `CC(=O)Nc1ccc2c(-c3ccco3)ccnc2c1O` the inhibition [1] was 0%.
In the case of `CC(=O)Nc1cccc(-c2ccnc3c(O)c(NC(C)=O)ccc23)c1`, the inhibition [1] is reported as 3%.
